Reference: the RNAGym collection of RNA variant scans (doi:10.1101/gad.245936.114)
Fewer inactive variants are shown than the library holds.

B1: tRNA (parent)
chain: CUCUCGGUAGCCAAGUUGGUUUAAGGCGCAAGACUUUAAUUUAUCACUACGAAAUCUUGAGAUCGGGCGUUCGACUCGCCCCCGGGAGAUUUUUUCCUCGAGCAA

Variants of: B1
Assay: nonsense suppression (GFP-seq) (ratio to wild type); higher = more function; SUP4oc tRNA, yeast GFP reporter sort-seq
Outline: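 Yeast carrying genome-integrated SUP4oc tRNA variants from a library with ~3% random mutations were grown in raffinose/galactose medium with 80 mg/L adenine. Each strain also carried a galactose-driven GFP ochre reporter and RFP. Cells were sorted into GFP/RFP bins, and each bin was Illumina-sequenced (phred ≥30). Nonsense suppression (GFPSEQ) is the bin median GFP/RFP, weighted by each variant's estimated cell share per bin, relative to wild-type SUP4oc; variants needed ≥100 reads and ≥30 cells.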

First: U17A A24U
Second: U17A A24C
The nonsense suppression of the first is lower: 0.2 for the first, 0.902 for the second.

Going from U20G U55C to U20C U35C, the nonsense suppression falls from 0.849 to 0.0559.

Going from U20C C72G to U17A C29U, the nonsense suppression rises from 0.063 to 1.15.

Going from U20C A89U to U20G C56U, the nonsense suppression rises from 0.0684 to 0.148.

First: U17C A87G
Second: U17A G25C
The nonsense suppression of the first is higher: 0.226 for the first, 0.068 for the second.

Going from U17G A23C to U17C G61C, the nonsense suppression rises from at most 0.026 to 0.769.

First: U17C G61A
Second: G18C A54G
The nonsense suppression of the first is higher: 0.235 for the first, at most 0.026 for the second.

U20A C56A G66A and U20G C81G cannot be ordered by nonsense suppression: at most 0.026 for the first, at most 0.026 for the second.

G18C G19A G66A and G19A A23C G85U cannot be ordered by nonsense suppression: at most 0.026 for the first, at most 0.026 for the second.

Going from U16G U76C to U20G G25A G78A, the nonsense suppression falls from 1.07 to at most 0.026.

U17C G19A C27G and G18U C83A cannot be ordered by nonsense suppression: at most 0.026 for the first, at most 0.026 for the second.

First: U16G G25C
Second: G19U G28A C56G
The nonsense suppression of the first is higher: 0.2 for the first, at most 0.026 for the second.

U20G A23U G88U and G19U G25A A31G U35G C64G cannot be ordered by nonsense suppression: at most 0.026 for the first, at most 0.026 for the second.

Going from G18U U20C U76G to U17C A24C, the nonsense suppression rises from 0.264 to 0.276.

Compared with U17C A24G, U20C A30U is higher in nonsense suppression: 0.0323 for the first, 0.0386 for the second.

Compared with U20C A30G, U16G C82G is lower in nonsense suppression: 0.129 for the first, at most 0.026 for the second.

First: U17G G19A
Second: U17G G19U
The nonsense suppression of the first is lower: 0.204 for the first, 1.05 for the second.

Compared with U16G U22A, U17C A30U is lower in nonsense suppression: 0.872 for the first, 0.16 for the second.

First: U17C A30G
Second: U17G A33U U63G C68A U71G
The nonsense suppression of the first is higher: 0.326 for the first, at most 0.026 for the second.

Going from U17A U55C to U17C A33G, the nonsense suppression falls from 0.176 to 0.0608.

Going from U20C U55C to U17G A87G, the nonsense suppression rises from 0.0996 to 0.752.

G19A U63C C82A and G18C G19A A24U cannot be ordered by nonsense suppression: at most 0.026 for the first, at most 0.026 for the second.

Compared with U21A A54U U76C, U20C U63G is lower in nonsense suppression: 0.751 for the first, 0.0493 for the second.

Compared with U17C G28C C75G, U17G A31G is higher in nonsense suppression: 1.02 for the first, 1.15 for the second.

G19C C34U U71C C82G and G18U A30U G78U cannot be ordered by nonsense suppression: at most 0.026 for the first, at most 0.026 for the second.

First: U20A A24C
Second: U20A A24U
The nonsense suppression of the first is higher: 0.192 for the first, 0.0696 for the second.

First: U17C A30G A31G
Second: U20C C79U G84U
The nonsense suppression of the first is higher: 0.0827 for the first, at most 0.026 for the second.

U20C G88U and U17C G88U cannot be ordered by nonsense suppression: at most 0.026 for the first, at most 0.026 for the second.

Compared with U17C C68A C82U, G18C G88A is higher in nonsense suppression: at most 0.026 for the first, 0.135 for the second.

U17C A62G U70C and U16G C27G cannot be ordered by nonsense suppression: at most 0.026 for the first, at most 0.026 for the second.

First: U21A C79G
Second: U21A C79U
The nonsense suppression of the first is lower: at most 0.026 for the first, 0.444 for the second.

Compared with U17C G84A, G18U U76C G86U is lower in nonsense suppression: 0.048 for the first, at most 0.026 for the second.

First: U16G C29U A89C
Second: U16G U17A
The nonsense suppression of the first is lower: at most 0.026 for the first, 1.05 for the second.

First: U16G U17C
Second: U20C C77U
The nonsense suppression of the first is higher: 1.05 for the first, 0.0349 for the second.

Compared with U20C C80U, G18A U20G is higher in nonsense suppression: 0.036 for the first, 0.905 for the second.

Compared with U17C U22A, U20A U55C C82G is lower in nonsense suppression: 0.758 for the first, at most 0.026 for the second.

First: U20G G32C A62U
Second: U17G A54U G61C
The nonsense suppression of the first is lower: at most 0.026 for the first, 0.162 for the second.

Compared with U16G A60G, U17C U55C is higher in nonsense suppression: 0.39 for the first, 0.444 for the second.

Compared with U17A U76C, U20C U22C A54U is lower in nonsense suppression: 1.06 for the first, 0.412 for the second.

U17A A31G C72G U76A G78U and U20G G26C cannot be ordered by nonsense suppression: at most 0.026 for the first, at most 0.026 for the second.

Compared with U17A G78A, U17A G78U is lower in nonsense suppression: 0.449 for the first, 0.186 for the second.

Going from U16G A54U U63G to U20A G78A, the nonsense suppression falls from 0.278 to 0.0977.

Compared with U21A A87G, G19U A60U G73U is lower in nonsense suppression: 0.493 for the first, at most 0.026 for the second.

Going from U20C A60G to U20G G59C C64A G85U, the nonsense suppression falls from 0.0437 to at most 0.026.

First: G19U G67U
Second: U20A G85U
The nonsense suppression of the first is lower: at most 0.026 for the first, 0.0676 for the second.

First: U20G U22G
Second: U17C U76C
The nonsense suppression of the first is lower: 1.06 for the first, 1.09 for the second.

G18A G73A and U17G G66U G69A cannot be ordered by nonsense suppression: at most 0.026 for the first, at most 0.026 for the second.

First: G18C A54C G84U
Second: U20A G73C
The nonsense suppression of the first is lower: at most 0.026 for the first, 0.0366 for the second.

Going from U16G C29U to G18C C29U G85A G88A, the nonsense suppression falls from 1.11 to at most 0.026.

Going from U20A A74U to U17C U63A C72G, the nonsense suppression falls from 0.0745 to at most 0.026.

Going from U20C A31U to U20C A31G, the nonsense suppression falls from 0.0722 to 0.0336.

Compared with G19A A31G, U17C C83U is higher in nonsense suppression: 0.0307 for the first, 0.191 for the second.

First: U16G C34U
Second: U17C A54U
The nonsense suppression of the first is lower: at most 0.026 for the first, 0.788 for the second.

Compared with U17C U21G, U17A G32C U71G is lower in nonsense suppression: 0.801 for the first, 0.0947 for the second.

Compared with U17G A54G U55G, U17A U21C G85A is higher in nonsense suppression: at most 0.026 for the first, 1.06 for the second.

First: U17C G28A
Second: U20A G28A
The nonsense suppression of the first is higher: 1.09 for the first, 0.813 for the second.

Going from U20A G28C to U21A A31G, the nonsense suppression rises from 0.182 to 1.16.

First: U17G A60C
Second: U21A C29A C79U
The nonsense suppression of the first is higher: 0.188 for the first, at most 0.026 for the second.

Compared with G19U G26C U57C, U16G G67A is higher in nonsense suppression: at most 0.026 for the first, 0.178 for the second.

Going from U16G C56A U58G A60C to U17G, the nonsense suppression rises from at most 0.026 to 0.999.

Going from U17C to U17A, the nonsense suppression falls from 1.05 to 0.937.

First: U17C U20G
Second: U16G U57A C64U G66U G69A
The nonsense suppression of the first is higher: 1.25 for the first, at most 0.026 for the second.

Going from U17G A54G U57C to U16G U17C C72A, the nonsense suppression rises from at most 0.026 to 0.27.

Compared with U17G U21G, U17G U21A is higher in nonsense suppression: 0.717 for the first, 1.16 for the second.

Going from U17G U21C to G19A U63G, the nonsense suppression falls from 1.05 to 0.143.

Going from U20G G73A to G18C C27G G67A G69C, the nonsense suppression rises from 0.677 to 1.05.

First: U17A U63A U76C
Second: G19A U21G C64U
The nonsense suppression of the first is higher: 0.155 for the first, at most 0.026 for the second.

Going from U20G A33U to U20G A33G, the nonsense suppression rises from 0.0902 to 0.18.

Going from U20C U22C to U20C G59A, the nonsense suppression falls from 0.814 to 0.0894.

First: U17G U63A C75A G85A
Second: U17A A33G
The nonsense suppression of the first is higher: 1.08 for the first, 0.104 for the second.

Compared with U20C G28A U57G C77A, U17G G32U U55A U57C U76C is lower in nonsense suppression: 0.813 for the first, at most 0.026 for the second.

Going from U21A A60G to U16G U76G G86C, the nonsense suppression falls from 0.302 to at most 0.026.

Going from U17A G28A G85A to G19C U21C, the nonsense suppression falls from 1.02 to at most 0.026.

Compared with U16G C79U, U17C U63C is higher in nonsense suppression: 0.852 for the first, 1.18 for the second.

First: U17C U63A
Second: U17C U63G
The nonsense suppression of the first is lower: 0.197 for the first, 0.804 for the second.

Compared with G19C G67C, U20A A60U C79U is higher in nonsense suppression: at most 0.026 for the first, 0.212 for the second.

Compared with U20A A24U U63A, U20G C82U is higher in nonsense suppression: at most 0.026 for the first, 0.838 for the second.

Going from U17G U21G G61U to U21A A30G, the nonsense suppression rises from 0.0263 to 0.42.

G18A U55A U58A and U17G C83A cannot be ordered by nonsense suppression: at most 0.026 for the first, at most 0.026 for the second.

Compared with U20C G85A, U16G C83U is lower in nonsense suppression: 0.861 for the first, 0.223 for the second.

Going from U20A G61U to U20A G61C, the nonsense suppression falls from 0.217 to 0.0711.

Compared with U20C G61A, U20A U35G A60C G69A C82A is lower in nonsense suppression: 0.212 for the first, at most 0.026 for the second.

Compared with U20C C75U, U21A A54C G61A is lower in nonsense suppression: 0.843 for the first, 0.215 for the second.

Variant G19C A30U has a nonsense suppression of at most 0.026.
